This is an account of results in ChEMBL document CHEMBL1123964, “Potent, long-acting luteinizing hormone-releasing hormone antagonists containing new synthetic amino acids: N,N'-dialkyl-D-homoarginines” (J Med Chem, 1988).

Test [1] has as its target T1, Gonadotropin-releasing hormone receptor (Rattus norvegicus) (UniProt P30969).
T1 sequence (whole entry): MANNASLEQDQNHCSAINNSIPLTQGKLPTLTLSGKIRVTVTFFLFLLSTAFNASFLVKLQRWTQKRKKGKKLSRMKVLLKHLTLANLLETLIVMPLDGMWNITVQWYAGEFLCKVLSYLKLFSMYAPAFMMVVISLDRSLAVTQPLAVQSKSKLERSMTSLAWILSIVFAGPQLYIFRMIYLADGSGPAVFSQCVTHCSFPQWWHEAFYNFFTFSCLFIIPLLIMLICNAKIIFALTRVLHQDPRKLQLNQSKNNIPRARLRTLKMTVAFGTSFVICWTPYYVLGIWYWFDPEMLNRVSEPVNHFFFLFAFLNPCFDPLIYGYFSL
In words: Antiovulatory activity on diestrus II following administration as a solution in corn oil (24h earlier) in rat. The class given is functional, organism-based. Summed up: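 Female rats with at least two normal 4-day cycles before the test cycle were selected. They received the analogue sc in corn oil at noon on diestrus II, 24 h before the proestrus dosing time. On the morning of expected estrus the oviducts were examined under a dissecting microscope, and freshly ovulated eggs were counted. ED50 was taken from percent ovulating versus log-dose, with 10 rats per dose group and usually three or more dose groups.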

Test [2] concerns the target T1, Gonadotropin-releasing hormone receptor (Rattus norvegicus). In words: Antiovulatory activity on proestrus following administration of solution in corn oil in rat. The test is classed as functional, organism-based. In outline:
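Rats with at least two normal 4-day cycles were used. They were injected sc with the analogue in corn oil at noon on proestrus, about 2 h before the preovulatory LH-RH surge. Oviducts were removed on the morning of expected estrus and checked microscopically for fresh eggs, which were counted. ED50 came from percent of females ovulating plotted against log-dose, with 10 animals per dose group.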

The target is the same in test [3]. In words: Antiovulatory activity on proestrus was measured by administering as a solution in 50% propylene glycol / 0.9% saline in rat. The test is classed as functional.

Square brackets hold non-standard residues; d marks the D form. Peptide text beside a SMILES is read from it. dPhe(4-Cl) = N[C@H](Cc1ccc(Cl)cc1)C(=O)O; dPhe(4-F) = N[C@H](Cc1ccc(F)cc1)C(=O)O; d2Nal = N[C@H](Cc1ccc2ccccc2c1)C(=O)O Some results are limits rather than exact numbers.

In the case of `CCCNC(=NCCCC[C@@H](NC(=O)[C@H](Cc1ccc(O)cc1)NC(=O)[C@H](CO)NC(=O)[C@@H](Cc1c[nH]c2ccccc12)NC(=O)[C@@H](Cc1ccc(Cl)cc1)NC(=O)[C@@H](Cc1ccc(Cl)cc1)NC(C)=O)C(=O)N[C@@H](CC(C)C)C(=O)N[C@@H](CCCN=C(N)N)C(=O)N1CCC[C@H]1C(=O)NCC(N)=O)NCCC`, the ED50 (ug injection-1) in test [1] was found to be 16; in test [2] it was 2.3; in test [3], 2.6.
The matching figures for `CC(=O)N[C@H](Cc1ccc(Cl)cc1)C(=O)N[C@H](Cc1ccc(Cl)cc1)C(=O)N[C@H](Cc1c[nH]c2ccccc12)C(=O)N[C@@H](CO)C(=O)N[C@@H](Cc1ccc(O)cc1)C(=O)N[C@H](CCCCN=C(N)N)C(=O)N[C@@H](CC(C)C)C(=O)N[C@@H](CCCN=C(N)N)C(=O)N1CCC[C@H]1C(=O)N[C@H](C)C(N)=O`: less than 8, 2 and 1.3.
On to `CCNC(=NCCCC[C@@H](NC(=O)[C@H](Cc1ccc(O)cc1)NC(=O)[C@H](CO)NC(=O)[C@@H](Cc1c[nH]c2ccccc12)NC(=O)[C@@H](Cc1ccc(Cl)cc1)NC(=O)[C@@H](Cc1ccc(Cl)cc1)NC(C)=O)C(=O)N[C@@H](CC(C)C)C(=O)N[C@@H](CCCN=C(N)N)C(=O)N1CCC[C@H]1C(=O)NCC(N)=O)NCC`, for which the ED50 (ug injection-1) is 16 in test [1], 2.4 in test [2] and 2 in test [3].
Take `CCNC(=NCCCC[C@@H](NC(=O)[C@H](Cc1ccc(O)cc1)NC(=O)[C@H](CO)NC(=O)[C@@H](Cc1ccc2ccccc2c1)NC(=O)[C@@H](Cc1ccc(Cl)cc1)NC(=O)[C@@H](Cc1ccc2ccccc2c1)NC(C)=O)C(=O)N[C@@H](CC(C)C)C(=O)N[C@@H](CCCN=C(N)N)C(=O)N1CCC[C@H]1C(=O)N[C@H](C)C(N)=O)NCC`: the ED50 (ug injection-1) in test [2] was found to be 1.7.
For the compound `CCNC(=NCCCC[C@@H](NC(=O)[C@H](Cc1ccc(O)cc1)NC(=O)[C@H](CO)NC(=O)[C@@H](Cc1c[nH]c2ccccc12)NC(=O)[C@@H](Cc1ccc(Cl)cc1)NC(=O)[C@@H](Cc1ccc2ccccc2c1)NC(C)=O)C(=O)N[C@@H](CC(C)C)C(=O)N[C@@H](CCCN=C(N)N)C(=O)N1CCC[C@H]1C(=O)N[C@H](C)C(N)=O)NCC` (stereo in doubt), the ED50 (ug injection-1) is 2.5 in test [1], 0.5 in test [2] and 0.7 in test [3].
The matching figures for `CCNC(=NCCCC[C@@H](NC(=O)[C@H](Cc1ccc(O)cc1)NC(=O)[C@H](CO)NC(=O)[C@@H](Cc1c[nH]c2ccccc12)NC(=O)[C@@H](Cc1ccc(Cl)cc1)NC(=O)[C@@H](Cc1ccc(Cl)cc1)NC(C)=O)C(=O)N[C@@H](CC(C)C)C(=O)NC(CCCN=C(N)N)C(=O)N1CCC[C@H]1C(=O)N[C@H](C)C(N)=O)NCC` (stereo partly specified): 3.3, 1.6 and 1.7.
The matching figures for `CC(=O)N1CCC[C@H]1C(=O)N[C@H](Cc1ccc(F)cc1)C(=O)N[C@H](Cc1ccc2ccccc2c1)C(=O)N[C@@H](CO)C(=O)NC(Cc1ccc(O)cc1)C(=O)N[C@@H](Cc1ccc2ccccc2c1)C(=O)N[C@@H](CC(C)C)C(=O)N[C@@H](CCCN=C(N)N)C(=O)N1CCC[C@H]1C(=O)NCC(N)=O` (stereo in doubt): 140, 3.3 and 2.2.
In the case of `CCCNC(=NCCCC[C@@H](NC(=O)[C@H](Cc1ccc(O)cc1)NC(=O)[C@H](CO)NC(=O)[C@@H](Cc1c[nH]c2ccccc12)NC(=O)[C@@H](Cc1ccc(F)cc1)NC(=O)[C@@H](Cc1ccc2ccccc2c1)NC(C)=O)C(=O)N[C@@H](CC(C)C)C(=O)N[C@@H](CCCN=C(N)N)C(=O)N1CCC[C@H]1C(=O)NCC(N)=O)NCCC`, the figures for the ED50 (ug injection-1) in test [1], in test [2] and in test [3] were 12, 4.7 and 2.4, respectively.
`CCCNC(=NCCCC[C@@H](NC(=O)[C@H](Cc1ccc(O)cc1)NC(=O)[C@H](CO)NC(=O)[C@@H](Cc1c[nH]c2ccccc12)NC(=O)[C@@H](Cc1ccc(Cl)cc1)NC(=O)[C@@H](Cc1ccc(Cl)cc1)NC(C)=O)C(=O)N[C@@H](CC(C)C)C(=O)N[C@@H](CCCN=C(N)N)C(=O)N1CCC[C@H]1C(=O)N[C@H](C)C(N)=O)NCCC`: the ED50 (ug injection-1) in test [1] came to 14; in test [2], 2; in test [3], 2.6.
In the case of `CC(=O)N[C@H](Cc1ccc2ccccc2c1)C(=O)N[C@H](Cc1ccc(F)cc1)C(=O)N[C@H](Cc1c[nH]c2ccccc12)C(=O)N[C@@H](CO)C(=O)N[C@@H](Cc1ccc(O)cc1)C(=O)N[C@H](CCCN=C(N)N)C(=O)N[C@@H](CC(C)C)C(=O)N[C@@H](CCCN=C(N)N)C(=O)N1CCC[C@H]1C(=O)NCC(N)=O` (Ac-[d2Nal][dPhe(4-F)][dW]SY[dR]LRPG-NH2), the ED50 (ug injection-1) in test [1] was found to be 9; in test [2] it was 1.1; in test [3], 2.4.
As to `CCNC(=NCCCC[C@@H](NC(=O)[C@H](Cc1ccc(O)cc1)NC(=O)[C@H](CO)NC(=O)[C@@H](Cc1c[nH]c2ccccc12)NC(=O)[C@@H](Cc1ccc(F)cc1)NC(=O)[C@@H](Cc1ccc2ccccc2c1)NC(C)=O)C(=O)N[C@@H](CC(C)C)C(=O)N[C@@H](CCCN=C(N)N)C(=O)N1CCC[C@H]1C(=O)NCC(N)=O)NCC`, the ED50 (ug injection-1) in test [1] came out at 3.5; in test [2] it was 1.4; in test [3], 1.6.
The matching figures for `CCNC(=NCCCC[C@@H](NC(=O)[C@H](Cc1ccc(O)cc1)NC(=O)[C@H](CO)NC(=O)[C@@H](Cc1c[nH]c2ccccc12)NC(=O)[C@@H](Cc1ccc(Cl)cc1)NC(=O)[C@@H](Cc1ccc2ccccc2c1)NC(C)=O)C(=O)N[C@@H](CC(C)C)C(=O)N[C@@H](CCCN=C(N)N)C(=O)N1CCC[C@H]1C(=O)NCC(N)=O)NCC`: 2.5, 1 and 2.
The matching figures for `CC(=O)N[C@H](Cc1ccc(Cl)cc1)C(=O)N[C@H](Cc1ccc(Cl)cc1)C(=O)N[C@H](Cc1c[nH]c2ccccc12)C(=O)N[C@@H](CO)C(=O)N[C@@H](Cc1ccc(O)cc1)C(=O)N[C@H](CCCN=C(N)N)C(=O)N[C@@H](CC(C)C)C(=O)N[C@@H](CCCN=C(N)N)C(=O)N1CCC[C@H]1C(=O)N[C@H](C)C(N)=O` (Ac-[dPhe(4-Cl)][dPhe(4-Cl)][dW]SY[dR]LRP[dA]-NH2): 5, 1.2 and 1.7.
Regarding `CNC(=NCCCC[C@@H](NC(=O)[C@H](Cc1ccc(O)cc1)NC(=O)[C@H](CO)NC(=O)[C@@H](Cc1c[nH]c2ccccc12)NC(=O)[C@@H](Cc1ccc(F)cc1)NC(=O)[C@@H](Cc1ccc2ccccc2c1)NC(C)=O)C(=O)N[C@@H](CC(C)C)C(=O)N[C@@H](CCCN=C(N)N)C(=O)N1CCC[C@H]1C(=O)NCC(N)=O)NC`, the ED50 (ug injection-1) in test [1] came out at 5; in test [2], 0.8; in test [3], 1.7.
With `CCNC(=NCCCC[C@@H](NC(=O)[C@H](Cc1ccc(O)cc1)NC(=O)[C@H](CO)NC(=O)[C@@H](Cc1c[nH]c2ccccc12)NC(=O)[C@@H](Cc1ccc(Cl)cc1)NC(=O)[C@@H](Cc1c[nH]c2ccccc12)NC(C)=O)C(=O)N[C@@H](CC(C)C)C(=O)N[C@@H](CCCN=C(N)N)C(=O)N1CCC[C@H]1C(=O)NCC(N)=O)NCC`, in test [2], the ED50 (ug injection-1) stood at 3.4.
As to `CNC(=NCCCC[C@@H](NC(=O)[C@H](Cc1ccc(O)cc1)NC(=O)[C@H](CO)NC(=O)[C@@H](Cc1c[nH]c2ccccc12)NC(=O)[C@@H](Cc1ccc(Cl)cc1)NC(=O)[C@@H](Cc1ccc(Cl)cc1)NC(C)=O)C(=O)N[C@@H](CC(C)C)C(=O)N[C@@H](CCCN=C(N)N)C(=O)N1CCC[C@H]1C(=O)N[C@H](C)C(N)=O)NC`, the results for the ED50 (ug injection-1) in test [1], in test [2] and in test [3] were 5.6, 1 and 1.6, respectively.
For `CC(=O)N[C@H](Cc1ccc2ccccc2c1)C(=O)N[C@H](Cc1ccc(Cl)cc1)C(=O)N[C@H](Cc1cccnc1)C(=O)N[C@@H](CO)C(=O)N[C@@H](Cc1ccc(O)cc1)C(=O)N[C@H](CCCN=C(N)N)C(=O)N[C@@H](CC(C)C)C(=O)N[C@@H](CCCN=C(N)N)C(=O)N1CCC[C@H]1C(=O)N[C@H](C)C(N)=O`, the ED50 (ug injection-1) worked out at 0.3 in test [2] and 0.5 in test [3].
